Assay results gathered from unrelated publications.
Protocols differ between the studies behind these lines.
Target: Megakaryocyte-associated tyrosine-protein kinase (MATK, Homo sapiens, UniProt P42679)
Residues used in one study (P42679 1-507): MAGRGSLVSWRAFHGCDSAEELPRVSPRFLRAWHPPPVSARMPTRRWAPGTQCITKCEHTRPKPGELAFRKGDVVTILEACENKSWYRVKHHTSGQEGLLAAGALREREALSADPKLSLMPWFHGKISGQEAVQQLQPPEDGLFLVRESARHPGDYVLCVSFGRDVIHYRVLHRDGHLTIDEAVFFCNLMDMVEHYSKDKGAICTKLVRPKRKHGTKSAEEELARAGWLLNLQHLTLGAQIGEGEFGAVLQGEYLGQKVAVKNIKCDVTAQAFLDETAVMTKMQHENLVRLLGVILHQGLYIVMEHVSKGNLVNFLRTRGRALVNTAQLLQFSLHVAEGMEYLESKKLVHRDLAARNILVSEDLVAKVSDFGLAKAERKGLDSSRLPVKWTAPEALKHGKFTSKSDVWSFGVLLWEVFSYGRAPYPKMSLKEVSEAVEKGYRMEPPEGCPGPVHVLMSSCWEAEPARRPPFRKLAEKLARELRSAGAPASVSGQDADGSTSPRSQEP

With COc1ccnn2ncc(-c3ccnc(N(C)C)n3)c12 the remaining binding was 100% (binding; 1 µM).
CS(=O)(=O)N1CCCC(NC(=O)[C@H](CCC2CCCCC2)NC(=O)c2ccc(CNc3ncnc4c3nnn4-c3ccccc3)cc2)C1 (stereo partly drawn) gave a remaining binding of 100% (cell-free assay, competition with immobilised ligand; 0.1 µM).
N[C@@H]1CCN(c2nccc(-c3cnn4ncccc34)n2)C1 gave a remaining binding of 100% (binding; 1 µM).
O=C(NCC1CCOCC1)c1n[nH]cc1NC(=O)c1c(F)cccc1F gave a remaining binding of 79% (binding, competition with immobilised ligand; 1 µM).
CCN1CCN(Cc2ccc(C(=O)Nc3ccc(C)c(Oc4ccc5c(c4)CC(=O)N5)c3)cc2C(F)(F)F)CC1 has a remaining binding of 100% (binding, competition with immobilised ligand; 1 µM).
For CNCc1ccccc1-c1csc([C@@H](C)Nc2nc(C)nc3cc(OC)c(OC)cc23)c1, the remaining binding was 57% (cell-free assay, competition with immobilised ligand; 1 µM).
With C=CC(=O)N1CCC(C(=O)NCC(=O)N2CCN(c3nc(-c4cnc(N)nc4C(F)F)nc(N4CCOCC4)n3)CC2)CC1 the remaining binding was 78% (binding, competition with immobilised ligand; 1 µM).
For O=C(c1ccc(Nc2ncc(Cl)c(-c3cc4ccccc4s3)n2)cc1)N1CCC(N2CCCC2)CC1, the remaining binding was 47% (binding, competition with immobilised ligand; 1 µM).
C[C@@H](c1ccc(-n2cnc3c(N)ncnc32)cc1)N1CCc2nn(C)c(Cc3ccccc3)c2C1=O has a remaining binding of 69% (binding, competition with immobilised ligand; 0.1 µM).
The remaining binding of F[C@@H]1CCN(c2nccc(-c3cnn4ncccc34)n2)C1 is reported as 80% (binding; 1 µM).
The remaining binding of O=C(N[C@H]1CCCCC/C=C\C2C[C@@]2(C(=O)O)NC(=O)[C@@H]2C[C@@H](Oc3ccncc3)CN2C1=O)OC1CCCC1 (stereo partly drawn) is reported as 41% (binding, competition with immobilised ligand; 1 µM).
O=C(NCCCN1CCOCC1)c1ccc(Nc2nccc(-c3cc4ccccc4s3)n2)cc1 has a remaining binding of 55% (binding, competition with immobilised ligand; 1 µM).
With COc1cnc(Nc2cccc(S(N)(=O)=O)c2)nc1N1CCN(c2ccccc2)C(=O)C1 the remaining binding was 79% (binding, competition with immobilised ligand; 1 µM).
O=C(c1ccc(Nc2ncc(Cl)c(-c3ccc(Cl)s3)n2)cc1)N1CCC(N2CCCC2)CC1 has a remaining binding of 50% (binding, competition with immobilised ligand; 1 µM).
CC1CCCN1c1nccc(-c2cnn3ncccc23)n1 (stereo not drawn) gave a remaining binding of 100% (binding; 1 µM).
FC(F)(F)c1ccc2c(c1)nc(-c1cccnc1)n2C1CC1 gave a remaining binding of 100% (cell-free assay, competition with immobilised ligand; 1 µM).
The remaining binding of CN(C)c1nccc(-c2cnn3ncccc23)n1 is reported as 100% (binding; 1 µM).
O=C1CCc2cc(Nc3cc(OC4CCOCC4)c([N+](=O)[O-])cc3Cl)ccc2N1 gave a remaining binding of 100% (cell-free assay, competition with immobilised ligand; 1 µM).
C[C@H]1CCN(c2nccc(-c3cnn4ncccc34)n2)C1 has a remaining binding of 90% (binding; 1 µM).
The remaining binding of NS(=O)(=O)c1cc(NC(=O)C2(c3ccccc3Cl)CC2)ccc1Oc1cccc(Cl)c1 is reported as 100% (cell-free assay, competition with immobilised ligand; 1 µM).
COc1cnc(Nc2cccc(S(N)(=O)=O)c2)nc1N1CCN(c2ccccc2)CC1 has a remaining binding of 57% (binding, competition with immobilised ligand; 1 µM).
